Measured values from ChEMBL document CHEMBL4513216, “Probing the Open Global Health Chemical Diversity Library for Multistage-Active Starting Points for Next-Generation Antimalarials” (ACS Infect Dis, 2020).

Test: Toxicity liver stage against HepG2, at 10uM
Assay type: cell-based
Set-up: test concentration 10 uM, cell line HepG2-A16-CD81EGFP
Conditions: human, HepG2-A16-CD81EGFP cells; read-out: INHIBITION
Method in brief: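 Uninfected HepG2-A16-CD81EGFP cells, 3 × 10^3 per well, 1536-well, plated on prespotted compound at 10 μM final, parasite-free screening media added to match infected plates; puromycin 10 μM positive, DMSO 0.5% negative; run in parallel with 48 h PbLuc assay at 37 °C, 5% CO2; viability by CellTiter-Glo luminescence, normalized to controls.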

Row | Structure (SMILES) | cytotoxicity at 10 µM [%]
1 | Cc1cc(NC(=O)NCCc2cscn2)nn1C | 2.24
2 | Fc1ccc(CN2CCC(c3n[nH]c4nccnc34)CC2)cc1F | -11.8
3 | CCCN1CCCN(C(=O)C(CC)N2CCCC2=O)CC1 (stereo unspecified) | -6.17
4 | COc1ccccc1OCC(=O)Nc1ncccc1OC(F)F | 7.25
5 | Cc1nc(C)n(CC2CCCN(CC(=O)Nc3cc(C)on3)C2)n1 (stereo unspecified) | -3.1
6 | O=C(c1cccnc1)N1CCCC2(CCN(c3ccsc3)C2=O)C1 (stereo unspecified) | -1.29
7 | COc1nc2c(cc1C(=O)N(C)Cc1noc3c1CCCC3)CCC2 | 0.224
8 | CNS(=O)(=O)c1ccc(C)c(C(=O)NCCNc2ncccn2)c1 | -1.87
9 | CCc1nc(C2CCCN2CCn2cncn2)no1 (stereo unspecified) | -8.13
10 | FC(F)(F)c1nc(NC2CCc3ncnn3C2)c2ccccc2n1 (stereo unspecified) | -2.99
11 | COc1ncc(NS(=O)(=O)c2ccc(F)cc2F)cn1 | -3.96
12 | OCCN1CCN(Cc2coc(-c3ccccc3)n2)CC1 | -5.03
13 | Cc1csc(CNC(=O)NC(C)c2ccc3c(c2)CCC(=O)N3)n1 (stereo unspecified) | 4.17
14 | O=S(=O)(C1CC1)N1CCC(Cn2cccn2)CC1 | -8.29
15 | Fc1ccc(N2CCOC3(COCCN(c4ncccn4)C3)C2)cc1 (stereo unspecified) | -95.4
16 | Cc1ccccc1C1CCN(CCn2cc(-c3nccs3)nn2)C1 (stereo unspecified) | -1.29
17 | CNc1ncccc1CN1CCN(C)CC(C(=O)N(C)C)C1 (stereo unspecified) | 16.1
18 | COC(=O)c1ccc(CNC(=O)CN2C[C@@H](NC(C)=O)[C@H](C(C)C)C2)o1 | -0.921
19 | NC(=O)CN1CCCC1c1cncc(Oc2ccc(Cl)cc2)n1 (stereo unspecified) | -10.4
20 | COc1ccc(CC(=O)N2CCCC(c3nncn3C)C2)cc1 (stereo unspecified) | -7.47
21 | COc1ccc(C(CNC(=O)Nc2cn[nH]c2)N2CCOCC2)cc1 (stereo unspecified) | 1.3
22 | Cc1cnn(CC2CCCN2C(=O)c2c(C)noc2C(C)C)c1 (stereo unspecified) | -0.502
23 | CCNC(=O)NC1CCC(Oc2ccccc2C#N)CC1 (stereo unspecified) | -9.08

Row | Structure (SMILES) | cytotoxicity at 10 µM [%]
24 | FC(F)(F)CCc1ccnc(N2CCN(CCc3ccncc3)CC2)n1 | -5.86
25 | O=C(Nc1cc2c(cc1Br)OCCO2)NC1CCS(=O)(=O)C1 (stereo unspecified) | -9.82
26 | OCCN1CCC(c2csc(Nc3cnccn3)n2)CC1 | -4.26
27 | CN1CCCC(c2cccc(-c3ccccc3F)n2)C1 (stereo unspecified) | 2.58
28 | O=c1c(NCc2ccco2)c(NCC(O)CN2CCOCC2)c1=O (stereo unspecified) | -55.8
29 | CCSc1ccccc1C(=O)NCC1CCN(Cc2ccsc2)CC1 | -8.44
30 | COCCOC(=O)N1C[C@@H]2CC[C@H]1CN(C1Cc3ccccc3C1)C2 | 1.06
31 | CCn1cc(CN2CCc3nc(-c4ccccn4)nc(O)c3C2)cn1 | -2.25
32 | COc1ccc(-c2nnc(SCC(=O)NCC(C)C)[nH]2)c(OC)c1 | -6.73
33 | COc1ccc(CN2CCc3sccc3C2C)cc1CN1CCOCC1 (stereo unspecified) | -0.782
34 | COCCn1ccc2cc(NC(C)=O)ccc21 | -12
35 | CC(=O)N1CCCC1c1nnn2cc(Nc3ccccc3)ccc12 (stereo unspecified) | 12.2
36 | Cc1cc(C)n(C2CN(CC(=O)NC(C3CC3)C3CC3)C2)n1 | -9.8
37 | NC(=O)Cn1ccnc1C1CCCN(Cc2ccccc2OC(F)F)C1 (stereo unspecified) | -22
38 | O=C1CC2(CCN(C(=O)c3csc(-c4ccccc4)n3)C2)C(=O)N1 (stereo unspecified) | -1.25
39 | c1csc(NCc2n[nH]c3c2CCN(CC2CC2)C3)n1 | -0.733
40 | CC(C)(CNC(=O)c1ccco1)NC(=O)OC(C)(C)C | -2.43
41 | Cc1ccccc1OCCC(=O)N1CCC(c2nncn2C)CC1 | -13.3
42 | CCCc1cc(C(=O)N2CCC3(CCCNC3=O)C2)cs1 (stereo unspecified) | -142
43 | CN(CCCc1ccccc1)Cc1nc2c(cnn2C)c(=O)[nH]1 | -9.56
44 | O=C(c1ccoc1)N1CC[C@@H]2[C@@H](CC1)OCCN2c1cccnc1 | 11.1
45 | CCCNC(=O)C(C)Nc1cccc(Oc2ccc(C#N)cn2)c1 (stereo unspecified) | -7.99
46 | Cc1nc(C2CCCN2C(=O)CCOCc2ccccc2)no1 (stereo unspecified) | -2.4

Row | Structure (SMILES) | cytotoxicity at 10 µM [%]
47 | O=C(N1CCCC1)N1CCc2ncnc(C3CCOC3)c2CC1 (stereo unspecified) | 3.45
48 | C[C@@H]1CN(Cc2ccccc2)CCN1C(=O)NCc1nccs1 | -142
49 | Cc1ncsc1CN1C[C@@H]2COC[C@]2(C(=O)NC(C)C)C1 | -98.6
50 | c1ncn(CC2CCCN(Cc3nnc(C4CC4)o3)C2)n1 (stereo unspecified) | -14.5
51 | O=C(COCc1ccccc1)N1CCC(OCc2cccnc2)CC1 | 4.41
52 | CN(C)c1ccc(C(=O)N2CCCN(C3CCCCC3)CC2)cn1 | -6.46
53 | Cc1cc(C)n(C2CCCN(C(=O)c3ccc(N(C)C)nn3)C2)n1 (stereo unspecified) | -9.31
54 | Cn1ccnc1CN1CCC2(CC1)CCN(c1ccccc1)C2=O | -9.06
55 | COc1cccc(OC2CN(C(=O)Cn3nc4ccccc4n3)C2)c1 | -6.98
56 | COCCC1(C(=O)O)CCCN(C(=O)c2cc(F)ccc2OC)C1 (stereo unspecified) | -11.4
57 | CCc1ccccc1C(=O)N1CCCC1CC(=O)c1cnn(C)c1 (stereo unspecified) | -1.22
58 | CNc1cc2c(nn1)CCN(C(=O)c1cccc3c1OCCO3)C2 | -5.13
59 | O=C(CC1CCCC1)N1CCC(c2cc3ncccc3c(O)n2)CC1 | -24.7
60 | CC(NC(=O)c1cc(-c2cccc(Cl)c2)no1)C(=O)N1CCCC1 (stereo unspecified) | 3.59
61 | CC(C)(C)C(=O)NCCC(=O)NS(=O)(=O)c1cccnc1 | -3.15
62 | CCc1ccc(CN2CC[C@H]3[C@H]2CC(=O)N3Cc2cccc(C)n2)o1 | -2.19
63 | CC1(C)CCC(C(=O)O)c2ccccc21 (stereo unspecified) | -1.92
64 | CCN(Cc1cnn(C)c1)C(=O)c1cc2ccccc2c(=O)[nH]1 | -7.94
65 | CCS(=O)(=O)CC(=O)NC1(c2ccc(Cl)c(Cl)c2)CC1 | -2.6
66 | CCNc1ncc(CN2C[C@@H](C(=O)O)[C@H](C3CC3)C2)cn1 | -46.1
67 | Cc1cnc(N2CCC3(CC2)CC(NC(=O)C(C)C)CO3)nc1 (stereo unspecified) | 8.19
68 | Cc1ncc(CN(C)C2CCCN(CCc3ccccc3)C2)n1C (stereo unspecified) | -4.17
69 | O=C(c1cscn1)N1CC[C@H]2[C@@H]1CCC(=O)N2c1ccccc1 | -68.8

Row | Structure (SMILES) | cytotoxicity at 10 µM [%]
70 | Cc1nc(N2CCCC2)nc2c1CN(C(=O)NC(C)C)CC2 | 2.94
71 | CC(=O)N1CCCN(C(=O)CN(C)c2ccc(Cl)cn2)CC1 | -7.64
72 | O=C(NCC1CCCO1)N1CCN(Cc2ccc3c(c2)CCO3)CC1 (stereo unspecified) | -5.91
73 | CN(CCc1ccccn1)C(=O)Cn1cc(-c2ccccc2)nn1 | 0.788
74 | CN(C)c1ncc(CNS(=O)(=O)c2cccc3ccccc23)n1C | 8.32
75 | CC(NC(N)=O)C(=O)N1CCCN(Cc2nccn2C(C)C)CC1 (stereo unspecified) | 1.95
76 | COCCN(C)C[C@@H]1CN(C(=O)c2ccc3c(c2)OCO3)C[C@@H]1CO | 8.47
77 | CC(C)CN1CCN(C(=O)Nc2cc(C(F)(F)F)c[nH]c2=O)CC1 | -3.43
78 | O=C(c1cccc(S(=O)(=O)NCCCn2cccn2)c1)N1CCOCC1 | 5.78
79 | Cc1c(C(C)NC2CCOCC2)cnn1-c1ccc(F)cc1F (stereo unspecified) | -8.87
80 | CC(C)NC(=O)c1nnn(-c2cccc(C(F)(F)F)c2)c1N | -11.5
81 | CC(=O)N1CC[C@H]2NC(=O)N(Cc3ccccc3)C(=O)[C@H]21 | 4.47
82 | CN1CC(=O)N(c2ccccc2)CC12CCN(CCO)C2 (stereo unspecified) | 3.16
83 | O=C(NCCN1CCCCC1)c1scnc1Cl | -7.69
84 | CN(Cc1ccco1)Cc1ccccc1CNC(=O)c1c[nH]nn1 | -2.89
85 | Cc1cc2n(n1)CC(CNCc1ccc(Oc3ccccc3)nc1)CN2 (stereo unspecified) | -10.1
86 | CCCC(=O)N(C)c1cccc2ncccc12 | 3.94
87 | O=C1CC(c2ccccc2)c2sc(C(=O)O)c(-c3ccccc3)c2N1 (stereo unspecified) | -2.31
88 | CC(=O)N1CCc2ccc(S(=O)(=O)N3CCCCC3C)cc21 (stereo unspecified) | -10.3
89 | CC(C)NC(=O)c1nnn(-c2ccccc2)c1C1CC1 | 2.2
90 | Cc1cncc(NC(=O)c2ccc(CN3CC[C@H](O)C3)cc2)c1 | 12.4
91 | Cc1ccc(CNC(=O)N2CCCC(NS(C)(=O)=O)C2)cc1 (stereo unspecified) | 2.73
92 | COC(=O)CN(C(=O)c1ccc(Cl)cn1)c1cccc(F)c1 | -8.61

Row | Structure (SMILES) | cytotoxicity at 10 µM [%]
93 | CC(Cn1ccnc1)NC(=O)NCCc1ccccn1 (stereo unspecified) | -6.05
94 | CCc1ocnc1C(=O)N1CCC(C2CCN(c3ncccn3)CC2)C1 (stereo unspecified) | 3.6
95 | CCN1CC(C(=O)NCCn2cccc2)CC1=O (stereo unspecified) | -4.72
96 | Cn1nccc1-c1nnn2c1COCC(CNCC1CC1)C2 (stereo unspecified) | -98.8
97 | CC(C)NC(=O)[C@@H]1CN(C)C[C@]12COc1ccc(F)cc1C2=O | 2.17
98 | CN(CCn1cnc(-c2ccccc2)c1-c1ncc[nH]1)S(C)(=O)=O | 1.87
99 | CNc1cncc(C2CCCN2C(=O)CCn2ccnc2)n1 (stereo unspecified) | 3.91
100 | Fc1cnc(N2CCc3nnc(COc4ccccn4)n3CC2)nc1 | 8.13
101 | CCC(C)c1ccc(NC(=O)C2CCN(C(=O)N(C)C)CC2)cc1 (stereo unspecified) | -7.29
102 | Cc1nc(C(C)C)sc1C(=O)NS(=O)(=O)c1ccc(C#N)cc1 | -6.94
103 | CN(Cc1nc2ccccc2[nH]1)C(=O)CN(C)c1ccc(Cl)cn1 | -2.66
104 | Cn1cc(NC(=O)N2CCC(OCc3ccccc3)CC2)ccc1=O | -5.75
105 | O=C(NCC1CCOCC1)c1cc(-c2cccnc2)c2cnccc2n1 | 13.2
106 | O=C(CCc1ccccc1F)NS(=O)(=O)c1ccc2c(c1)OCCCO2 | -3.2
107 | CCOc1cccc2c1OCC(C(=O)NS(=O)(=O)c1cncc(Br)c1)=C2 | -0.713
108 | COCc1cc(CNC(=O)c2c(O)cccc2O)n[nH]1 | -6.93
109 | O=C(CCc1c(F)cccc1F)NS(=O)(=O)c1ccc2c(c1)OCCO2 | -4.71
110 | CNS(=O)(=O)CC(=O)NC(C)Cc1ccccc1Br (stereo unspecified) | 13.7
111 | CSC(C)CCN1CCC(n2cc(C3CCCCC3)nn2)CC1 (stereo unspecified) | -1.39
